# From ChEMBL document CHEMBL1151705, “Novel azalides derived from 16-membered macrolides. Part II: Isolation of the linear 9-formylcarboxylic acid and its sequential macrocyclization with an amino alcohol or an azidoamine” (2008)
# How the values were obtained:
# Format in all cases: functional
# [1] = tested on: Haemophilus influenzae; test: Antimicrobial activity against drug-susceptible Haemophilus influenzae 4 after 20 hrs by agar dilution method
# How it was run: (§1)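 Streptococci, H. influenzae and M. catarrhalis were precultured on blood agar plates. Suspensions of about 10⁶ CFU/ml were inoculated onto sensitivity disk agar supplemented with 5% horse blood and incubated at 37 °C for 20 h. MIC was read as the lowest drug concentration with no visible growth.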
# [2] = tested on: Streptococcus pneumoniae; test: Antimicrobial activity against drug-susceptible Streptococcus pneumoniae DP1 Type1 after 20 hrs by agar dilution method; how it was run: as §1
# [3] = tested on: Streptococcus pyogenes; test: Antimicrobial activity against drug-susceptible Streptococcus pyogenes 1 after 20 hrs by agar dilution method; how it was run: as §1
# [4] = tested on: Staphylococcus aureus; test: Antimicrobial activity against drug-susceptible Staphylococcus aureus 209P JC-1 after 20 hrs by agar dilution method
# How it was run: (§2)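 Agar dilution MIC. S. aureus seed culture was grown in sensitivity test broth. Cell suspension (about 10⁶ CFU/ml) was inoculated onto sensitivity disk agar with 5% horse blood and incubated at 37 °C for 20 h. MIC was the lowest drug concentration that prevented visible growth.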
# [5] = tested on: Streptococcus pneumoniae; test: Antimicrobial activity against drug-susceptible Streptococcus pneumoniae 2 after 20 hrs by agar dilution method; how it was run: as §1
# [6] = tested on: Haemophilus influenzae; test: Antimicrobial activity against drug-susceptible Haemophilus influenzae 2 after 20 hrs by agar dilution method; how it was run: as §1
# [7] = tested on: Moraxella catarrhalis; test: Antimicrobial activity against drug-susceptible Moraxella catarrhalis 1 after 20 hrs by agar dilution method; how it was run: as §1
# [8] = tested on: Staphylococcus aureus; test: Antimicrobial activity against drug-susceptible Staphylococcus aureus 3 after 20 hrs by agar dilution method; how it was run: as §2
# [9] = tested on: Streptococcus pneumoniae; test: Antimicrobial activity against Streptococcus pneumoniae 5 constitutively expressing ermB/mefA after 20 hrs by agar dilution method; settings: Streptococcus pneumoniae, 20 h; read-out: MIC; how it was run: as §1
# [10] = tested on: Streptococcus pneumoniae; test: Antimicrobial activity against Streptococcus pneumoniae 10 expressing mefA after 20 hrs by agar dilution method; how it was run: as §1
# [11] = tested on: Streptococcus pneumoniae; test: Antimicrobial activity against Streptococcus pneumoniae 7 expressing inducible ermB after 20 hrs by agar dilution method; how it was run: as §1
# [12] = tested on: Staphylococcus aureus; test: Antimicrobial activity against Staphylococcus aureus 5 expressing inducible ermB after 20 hrs by agar dilution method; how it was run: as §2
# [13] = tested on: Staphylococcus aureus; test: Antimicrobial activity against Staphylococcus aureus 6 expressing inducible ermB after 20 hrs by agar dilution method; how it was run: as §2
# [14] = tested on: Streptococcus pneumoniae; test: Antimicrobial activity against Streptococcus pneumoniae 8 expressing inducible ermB after 20 hrs by agar dilution method; how it was run: as §1
# [15] = tested on: Moraxella catarrhalis; test: Antimicrobial activity against drug-susceptible Moraxella catarrhalis 2 after 20 hrs by agar dilution method; how it was run: as §1
# [16] = tested on: Staphylococcus aureus; test: Antimicrobial activity against Staphylococcus aureus 4 constitutively expressing ermA after 20 hrs by agar dilution method; how it was run: as §2
# [17] = tested on: Staphylococcus aureus; test: Antimicrobial activity against drug-susceptible Staphylococcus aureus 2 after 20 hrs by agar dilution method; how it was run: as §2
# [18] = tested on: Haemophilus influenzae; test: Antimicrobial activity against drug-susceptible Haemophilus influenzae 1 after 20 hrs by agar dilution method; how it was run: as §1
# [19] = tested on: Streptococcus pneumoniae; test: Antimicrobial activity against drug-susceptible Streptococcus pneumoniae 3 after 20 hrs by agar dilution method; how it was run: as §1
# [20] = tested on: Haemophilus influenzae; test: Antimicrobial activity against drug-susceptible Haemophilus influenzae 3 after 20 hrs by agar dilution method; how it was run: as §1
# [21] = tested on: Streptococcus pneumoniae; test: Antimicrobial activity against Streptococcus pneumoniae 4 constitutively expressing ermB after 20 hrs by agar dilution method; settings: Streptococcus pneumoniae, 20 h; read-out: MIC; how it was run: as §1
# [22] = tested on: Streptococcus pyogenes; test: Antimicrobial activity against Streptococcus pyogenes 2 constitutively expressing ermB after 20 hrs by agar dilution method; how it was run: as §1
# [23] = tested on: Streptococcus pneumoniae; test: Antimicrobial activity against Streptococcus pneumoniae 9 expressing mefA after 20 hrs by agar dilution method; how it was run: as §1
# [24] = tested on: Streptococcus pneumoniae; test: Antimicrobial activity against Streptococcus pneumoniae 6 constitutively expressing ermB after 20 hrs by agar dilution method; settings: Streptococcus pneumoniae, 20 h; read-out: MIC; how it was run: as §1
# [25] = tested on: Streptococcus pyogenes; test: Antimicrobial activity against Streptococcus pyogenes 3 expressing mefA after 20 hrs by agar dilution method; how it was run: as §1
# [26] = Haemophilus influenzae, 20 h, read-out: MIC
# [27] = Streptococcus pneumoniae, 20 h, read-out: MIC
# [28] = Streptococcus pyogenes, 20 h, read-out: MIC
# [29] = Staphylococcus aureus, 209P, 20 h, read-out: MIC
# [30] = Moraxella catarrhalis, 20 h, read-out: MIC
# [31] = Staphylococcus aureus, 20 h, read-out: MIC
"MIC [1, 26]","MIC [2, 27]","MIC [3, 28]","MIC [4, 29]","MIC [5, 27]","MIC [8, 31]",MIC [9],"MIC [10, 27]","MIC [11, 27]","MIC [12, 31]",MIC [13],"MIC [15, 30]",MIC [16],"MIC [17, 31]","MIC [18, 26]","MIC [19, 27]","MIC [20, 26]",MIC [21],MIC [22],"MIC [23, 27]",Structure (SMILES),other results
16 µg/mL,0.03 µg/mL,0.06 µg/mL,0.5 µg/mL,0.06 µg/mL,0.25 µg/mL,> 128 µg/mL,0.06 µg/mL,8 µg/mL,0.5 µg/mL,0.5 µg/mL,2 µg/mL,> 128 µg/mL,1 µg/mL,32 µg/mL,0.06 µg/mL,16 µg/mL,> 128 µg/mL,> 128 µg/mL,0.06 µg/mL,CCOC(=O)[C@H]1[C@H](C)O[C@@H](O[C@H]2[C@H](N(C)C)[C@@H](O)[C@H](O[C@H]3[C@@H](CC=O)C[C@@H](C)[C@@H](O)CN(C)CCC[C@H](CCCc4ccnc5ccccc45)OC(=O)C[C@@H](OC(=O)CC)[C@@H]3OC)O[C@@H]2C)C[C@@]1(C)O,"MIC [6, 26]: 4 µg/mL; MIC [7, 30]: 2 µg/mL; MIC [14, 27]: 8 µg/mL; MIC [24]: > 128 µg/mL; MIC [25, 28]: 0.5 µg/mL"
–,–,–,–,–,–,–,–,–,–,–,–,–,–,–,–,–,–,–,–,CCOC(=O)[C@H]1[C@H](C)O[C@@H](O[C@H]2[C@H](N(C)C)[C@@H](O)[C@H](O[C@H]3[C@@H](CC=O)C[C@@H](C)[C@@H](O)CN(C)CCC(C/C=C/c4cnc5ccccc5c4)NC(=O)C[C@@H](OC(=O)CC)[C@@H]3OC)O[C@@H]2C)C[C@@]1(C)O (stereo in doubt; form 2),MIC [1]: 32 µg/mL; MIC [2]: 0.13 µg/mL; MIC [3]: 0.5 µg/mL; MIC [4]: 1 µg/mL; MIC [5]: 0.25 µg/mL; MIC [6]: 4 µg/mL; MIC [7]: 8 µg/mL; MIC [8]: 0.5 µg/mL; MIC [10]: 0.25 µg/mL; MIC [11]: >128 µg/mL; MIC [12]: 1 µg/mL; MIC [14]: >128 µg/mL; MIC [15]: 4 µg/mL; MIC [17]: 2 µg/mL; MIC [18]: 64 µg/mL; MIC [19]: 0.25 µg/mL; MIC [20]: 16 µg/mL; MIC [23]: 0.5 µg/mL; MIC [25]: 4 µg/mL
16 µg/mL,0.03 µg/mL,0.13 µg/mL,0.5 µg/mL,0.06 µg/mL,0.25 µg/mL,> 128 µg/mL,0.06 µg/mL,16 µg/mL,0.5 µg/mL,0.5 µg/mL,2 µg/mL,> 128 µg/mL,1 µg/mL,32 µg/mL,0.06 µg/mL,8 µg/mL,> 128 µg/mL,> 128 µg/mL,0.06 µg/mL,CCOC(=O)[C@H]1[C@H](C)O[C@@H](O[C@H]2[C@H](N(C)C)[C@@H](O)[C@H](O[C@H]3[C@@H](CC=O)C[C@@H](C)[C@@H](O)CN(C)CCC(CCCc4cnc5ccccc5c4)NC(=O)C[C@@H](OC(=O)CC)[C@@H]3OC)O[C@@H]2C)C[C@@]1(C)O (mixture of isomers),"MIC [6, 26]: 1 µg/mL; MIC [7]: 2 µg/mL; MIC [14]: 64 µg/mL; MIC [24]: > 128 µg/mL; MIC [25, 28]: 0.5 µg/mL"
8 µg/mL,0.015 µg/mL,0.06 µg/mL,0.25 µg/mL,0.03 µg/mL,0.25 µg/mL,> 128 µg/mL,0.03 µg/mL,16 µg/mL,0.25 µg/mL,0.5 µg/mL,1 µg/mL,> 128 µg/mL,0.5 µg/mL,32 µg/mL,0.03 µg/mL,8 µg/mL,> 128 µg/mL,> 128 µg/mL,0.03 µg/mL,CCOC(=O)[C@H]1[C@H](C)O[C@@H](O[C@H]2[C@H](N(C)C)[C@@H](O)[C@H](O[C@H]3[C@@H](CC=O)C[C@@H](C)[C@@H](O)CN(C)CC(CCCc4ccnc5ccccc45)CCOC(=O)C[C@@H](OC(=O)CC)[C@@H]3OC)O[C@@H]2C)C[C@@]1(C)O (stereo in doubt; form 1),"MIC [7, 30]: 1 µg/mL; MIC [14, 27]: 16 µg/mL; MIC [24]: > 128 µg/mL; MIC [25, 28]: 0.25 µg/mL"
–,–,–,–,–,–,–,–,–,–,–,–,–,–,–,–,–,–,–,–,CCOC(=O)[C@H]1[C@H](C)O[C@@H](O[C@H]2[C@H](N(C)C)[C@@H](O)[C@H](O[C@H]3[C@@H](CC=O)C[C@@H](C)[C@@H](O)CN(C)CCC(CCCc4cnc5ccccc5c4)NC(=O)C[C@@H](OC(=O)CC)[C@@H]3OC)O[C@@H]2C)C[C@@]1(C)O (stereo in doubt),MIC [1]: 16 µg/mL; MIC [2]: 0.03 µg/mL; MIC [3]: 0.25 µg/mL; MIC [4]: 1 µg/mL; MIC [5]: 0.06 µg/mL; MIC [6]: 2 µg/mL; MIC [7]: 8 µg/mL; MIC [8]: 0.5 µg/mL; MIC [10]: 0.06 µg/mL; MIC [11]: 8 µg/mL; MIC [14]: 8 µg/mL; MIC [15]: 4 µg/mL; MIC [17]: 2 µg/mL; MIC [18]: 32 µg/mL; MIC [19]: 0.06 µg/mL; MIC [20]: 8 µg/mL; MIC [23]: 0.06 µg/mL; MIC [25]: 1 µg/mL
